Measurements: ChEMBL document CHEMBL1128448, “Synthesis and antifungal activity of new azole derivatives containing an N-acylmorpholine ring” (1995)
≈ marks a conversion by molar mass, not a printed value.

Columns and labels:
Candida albicans [1] = experiment: Evaluation of In vitro antifungal activity against Candida albicans 60 by broth macro dilution method
Cryptococcus neoformans [2] = experiment: Evaluation of In vitro antifungal activity against Cryptococcus neoformans 87 by broth macro dilution method; assay type: functional
Summary of the method: (§1)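 Yeast MIC and MFC by broth macrodilution per NCCLS M27-P in RPMI-1640 buffered with 0.165 M MOPS. Fluconazole in sterile water, other drugs in DMSO. C. parapsilosis ATCC 22019 is the reference strain in each run. MIC is the lowest concentration with turbidity ≤ the 80% inhibition standard. For MFC, 0.04 mL from clear tubes is plated on Sabouraud agar; MFC is the lowest concentration giving ≤1 colony.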

Pichia kudriavzevii [3] = experiment: Evaluation of In vitro antifungal activity against Candida krusei 70 by broth macro dilution method; assay type: functional
Summary of the method: as §1

Rattus norvegicus [4] = experiment: In vivo evaluation of antifungal activity against vaginal candidosis in rat at dose 0.25 mg/kg on 15th day; assay type: functional
Summary of the method: (§2)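 Groups of 10 female Wistar rats given estradiol 25 mg/kg sc on day -5, infected intravaginally with C. albicans by sterile swab on day 0; infection confirmed on day 3 by swab culture (TSB, then Sabouraud agar). Oral dosing once daily on days 3, 4, 5; vehicle controls. Vaginal swabs cultured on days 10 and 15; read-out % cured (culture-negative).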

Candida albicans [5] = experiment: Evaluation of In vitro antifungal activity against Candida albicans 2.01 by broth macro dilution method; assay type: functional
Summary of the method: as §1

Candida albicans [6] = experiment: Evaluation of In vitro antifungal activity against Candida albicans 76 by broth macro dilution method; assay type: functional
Summary of the method: as §1

Candida tropicalis [7] = experiment: Evaluation of In vitro antifungal activity against Candida tropicalis 2.11 by broth macro dilution method; assay type: functional
Summary of the method: as §1

Rattus norvegicus [8] = experiment: In vivo evaluation of antifungal activity against vaginal candidosis in rat at dose 0.1 mg/kg on 15th day; assay type: functional
Summary of the method: (§3)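 Groups of 10 female Wistar rats given estradiol 25 mg/kg sc on day -5, then vaginally inoculated with C. albicans on day 0. Infection is confirmed by culture of day-3 swabs. Compound is dosed orally once daily on days 3–5; controls get vehicle. Cure is scored by culture of vaginal swabs taken on days 10 and 15.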

Candida parapsilosis [9] = experiment: In vitro evaluation of minimum inhibitory concentration against Candida parapsilosis 61; assay type: functional
Summary of the method: (§4)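 Stocks are 800 μg/mL in 50% ethanol. Each plate gets 10 μL of inoculum at 10^5 cfu/mL. Incubation at 25 °C, 48 h for yeasts and 120 h for dermatophytes and molds. Organisms are ATCC strains or clinical isolates.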

Kluyveromyces marxianus [10] = experiment: Evaluation of In vitro antifungal activity against Candida pseudotropicalis ATCC 28838 by broth macro dilution method; assay type: functional
Summary of the method: as §1

Mus sp. [11] = experiment: In vivo evaluation of % survival rate after peroral administration on 9th day at dose 1 mg/kg; assay type: functional; settings: route oral, 1 mg/kg
Candida tropicalis [12] = experiment: In vitro evaluation of minimum inhibitory concentration against Candida tropicalis 2.11; assay type: functional
Summary of the method: as §4

Kluyveromyces marxianus [13] = experiment: Evaluation of In vitro antifungal activity against yeasts by broth macro dilution method; assay type: functional
Summary of the method: as §1

Cryptococcus neoformans [14] = experiment: Evaluation of In vitro antifungal activity against Cryptococcus neoformans 74 by broth macro dilution method; assay type: functional
Summary of the method: as §1

Mus musculus = experiment: In vivo evaluation of % survival rate after peroral administration on 5th day at dose 0.5 mg/kg(as a water solution in (hydroxypropyl -beta-cyclodextrin)); assay type: functional; settings: route oral
Summary of the method: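 Groups of 10 male mice were infected iv with 0.2 mL of C. albicans at (2-8) × 10^7 cfu/mL. Oral doses were given at 1, 4 and 24 h post-infection. Vehicle-only controls were included, with at least 90% control mortality by day 3. Percent survival was recorded on days 3, 5, 7 and 9.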

Trichophyton benhamiae = experiment: In vitro evaluation of minimum inhibitory concentration against Trichophyton mentagrophytes 23; assay type: functional, Arthroderma benhamiae
Summary of the method: as §4

Candida albicans [15] = experiment: Evaluation of […] antifungal activity against Candida albicans 60 by broth macro dilution method; assay type: functional
Summary of the method: as §1

Candida albicans [16] = experiment: Evaluation of In vitro antifungal activity against Candida albicans 406 by broth macro dilution method; assay type: functional
Summary of the method: as §1

Pichia kudriavzevii [17] = experiment: In vitro evaluation of minimum inhibitory concentration against Candida krusei 70; assay type: functional
Summary of the method: as §4

Mus sp. [18] = experiment: In vivo evaluation of % survival rate after peroral administration on 9th day at dose 0.5 mg/kg; assay type: functional; settings: route oral, 0.5 mg/kg
Rattus norvegicus [19] = experiment: In vivo evaluation of antifungal activity against vaginal candidosis in rat at dose 0.1 mg/kg on 10th day; assay type: functional
Summary of the method: as §3

Candida parapsilosis [20] = experiment: Evaluation of In vitro antifungal activity against Candida parapsilosis ATCC 141095 by broth macro dilution method; assay type: functional; settings: Lodderomyces parapsilosis
Summary of the method: as §1

Candida albicans [21] = experiment: In vivo evaluation of minimum inhibitory concentration against Candida albicans 406; assay type: functional
Summary of the method: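 Broth macrodilution MIC following NCCLS M27-P, in RPMI-1640 buffered with 0.165 M MOPS. Fluconazole was dissolved in water and other drugs in DMSO. C. parapsilosis ATCC 22019 served as the reference strain in every run. MIC was the lowest concentration giving turbidity at or below the 80% inhibition standard.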

Candida parapsilosis [22] = experiment: Evaluation of In vitro antifungal activity against Candida parapsilosis C74 by broth macro dilution method; assay type: functional; settings: Lodderomyces parapsilosis
Summary of the method: as §1

Candida albicans [23] = experiment: Evaluation of In vitro antifungal activity against Candida albicans 31 by broth macro dilution method; assay type: functional
Summary of the method: as §1

Rattus norvegicus [24] = experiment: In vivo evaluation of antifungal activity against vaginal candidosis in rat at dose 0.25 mg/kg on 10th day; assay type: functional
Summary of the method: as §2

Question: `C[C@H]1N(C(=O)c2ccc(C(F)(F)F)cc2)CCO[C@@]1(Cn1cncn1)c1ccc(F)cc1F` (stereo in doubt; (-)-41) was tested. Which MFC (Candida albicans [1]) did it give?
Answer: Its MFC is over 64 µg/mL.

Question: What about the MFC (Cryptococcus neoformans [2]) of the same molecule?
Answer: The MFC was over 64 µg/mL.

Question: And the MIC (Cryptococcus neoformans [2])?
Answer: The MIC was 2 µg/mL (≈ 4.29 µM).

Question: And the MFC (Pichia kudriavzevii [3])?
Answer: Its MFC is over 64 µg/mL.

Question: What about the MIC (Pichia kudriavzevii [3]) of the same molecule?
Answer: Its MIC is 32 µg/mL (≈ 68.6 µM).

Question: And the Cure rate (Rattus norvegicus [4])?
Answer: The Cure rate was 60%.

Question: And the MFC (Candida albicans [5])?
Answer: The MFC was over 64 µg/mL.

Question: What about the MIC (Candida albicans [5]) of the same molecule?
Answer: Its MIC is 0.25 µg/mL (≈ 0.536 µM).

Question: And the MFC (Candida albicans [6])?
Answer: Its MFC is over 64 µg/mL.

Question: What about the MIC (Candida albicans [6]) of the same molecule?
Answer: The MIC was 0.125 µg/mL (≈ 0.268 µM).

Question: What about the MFC (Candida tropicalis [7]) of the same molecule?
Answer: Its MFC is over 64 µg/mL.

Question: What about the MIC (Candida tropicalis [7]) of the same molecule?
Answer: The MIC was 4 µg/mL (≈ 8.58 µM).

Question: What about the Cure rate (Rattus norvegicus [8]) of the same molecule?
Answer: Its Cure rate is 20%.

Question: And the MIC (Candida parapsilosis [9])?
Answer: The MIC was 10 µg/mL (≈ 21.4 µM).

Question: And the MFC (Kluyveromyces marxianus [10])?
Answer: The MFC was 32 µg/mL (≈ 68.6 µM).

Question: What about the Survival (Mus sp. [11]) of the same molecule?
Answer: Its Survival is 70%.

Question: And the MIC (Candida tropicalis [12])?
Answer: Its MIC is 40 µg/mL (≈ 85.8 µM).

Question: What about the MIC (Kluyveromyces marxianus [13]) of the same molecule?
Answer: The MIC was 0.125 µg/mL (≈ 0.268 µM).

Question: What about the MFC (Cryptococcus neoformans [14]) of the same molecule?
Answer: Its MFC is 0.25 µg/mL (≈ 0.536 µM).

Question: What about the MIC (Cryptococcus neoformans [14]) of the same molecule?
Answer: The MIC was 0.125 µg/mL (≈ 0.268 µM).

Question: What about the survival at 0.5 mg/kg (Mus musculus) of the same molecule?
Answer: The survival at 0.5 mg/kg was 100%.

Question: And the MIC (Trichophyton benhamiae)?
Answer: The MIC was 40 µg/mL (≈ 85.8 µM).

Question: What about the MIC (Candida albicans [15]) of the same molecule?
Answer: Its MIC is 0.25 µg/mL (≈ 0.536 µM).

Question: What about the MFC (Candida albicans [16]) of the same molecule?
Answer: Its MFC is over 64 µg/mL.

Question: What about the MIC (Candida albicans [16]) of the same molecule?
Answer: The MIC was 0.25 µg/mL (≈ 0.536 µM).

Question: What about the MIC (Pichia kudriavzevii [17]) of the same molecule?
Answer: Its MIC is 40 µg/mL (≈ 85.8 µM).

Question: What about the Survival (Mus sp. [18]) of the same molecule?
Answer: Its Survival is 40%.

Question: What about the Cure rate (Rattus norvegicus [19]) of the same molecule?
Answer: The Cure rate was 10%.

Question: And the MFC (Candida parapsilosis [20])?
Answer: Its MFC is over 64 µg/mL.

Question: What about the MIC (Candida parapsilosis [20]) of the same molecule?
Answer: The MIC was 32 µg/mL (≈ 68.6 µM).

Question: And the MIC (Candida albicans [21])?
Answer: The MIC was 0.15 µg/mL (≈ 0.322 µM).

Question: What about the MFC (Candida parapsilosis [22]) of the same molecule?
Answer: The MFC was 8 µg/mL (≈ 17.2 µM).

Question: What about the MIC (Candida parapsilosis [22]) of the same molecule?
Answer: Its MIC is 0.5 µg/mL (≈ 1.07 µM).

Question: What about the MFC (Candida albicans [23]) of the same molecule?
Answer: Its MFC is over 64 µg/mL.

Question: What about the MIC (Candida albicans [23]) of the same molecule?
Answer: Its MIC is 0.125 µg/mL (≈ 0.268 µM).

Question: What about the Cure rate (Rattus norvegicus [24]) of the same molecule?
Answer: The Cure rate was 40%.
